The source made the active and inactive calls. The rule behind the calls is not given here.

The target in data set [1] is Toll-like receptor 3 (Homo sapiens) (UniProt O15455). Briefly: Activation of human TLR3 expressed in HEK293 assessed as induction of NF-kappaB activity reporter gene assay. It counts as cell-based. For orientation: A reporter such as luciferase makes a cellular process visible.
The target in data set [2] is T1, Toll-like receptor 7 (Homo sapiens) (UniProt Q9NYK1).
T1 sequence (whole entry): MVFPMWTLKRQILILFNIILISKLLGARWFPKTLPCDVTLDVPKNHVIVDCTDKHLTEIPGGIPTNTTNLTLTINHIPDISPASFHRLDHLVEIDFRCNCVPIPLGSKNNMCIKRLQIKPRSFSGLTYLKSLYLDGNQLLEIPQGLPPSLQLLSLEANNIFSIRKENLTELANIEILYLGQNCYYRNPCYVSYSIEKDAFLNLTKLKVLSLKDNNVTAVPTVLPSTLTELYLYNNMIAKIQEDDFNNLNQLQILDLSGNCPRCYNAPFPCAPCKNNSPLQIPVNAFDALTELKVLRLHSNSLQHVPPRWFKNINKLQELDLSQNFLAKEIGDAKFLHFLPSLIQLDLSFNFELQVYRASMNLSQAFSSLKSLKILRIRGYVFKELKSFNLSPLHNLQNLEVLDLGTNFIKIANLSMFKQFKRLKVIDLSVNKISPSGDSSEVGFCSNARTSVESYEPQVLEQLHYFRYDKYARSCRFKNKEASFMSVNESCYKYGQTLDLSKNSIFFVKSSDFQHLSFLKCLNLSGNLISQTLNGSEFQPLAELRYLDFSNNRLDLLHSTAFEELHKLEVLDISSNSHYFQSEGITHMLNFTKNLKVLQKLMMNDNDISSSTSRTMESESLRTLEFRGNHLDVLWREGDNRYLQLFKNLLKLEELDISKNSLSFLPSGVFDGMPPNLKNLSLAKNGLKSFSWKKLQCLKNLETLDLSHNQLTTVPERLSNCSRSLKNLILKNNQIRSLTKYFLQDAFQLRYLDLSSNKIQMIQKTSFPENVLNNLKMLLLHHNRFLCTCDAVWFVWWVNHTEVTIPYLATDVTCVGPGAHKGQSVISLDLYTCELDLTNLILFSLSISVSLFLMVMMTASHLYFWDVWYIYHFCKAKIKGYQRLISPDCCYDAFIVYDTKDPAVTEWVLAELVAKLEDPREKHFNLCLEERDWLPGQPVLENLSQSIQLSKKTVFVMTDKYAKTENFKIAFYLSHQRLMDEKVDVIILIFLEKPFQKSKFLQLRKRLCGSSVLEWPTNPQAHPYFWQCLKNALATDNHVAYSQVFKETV
Briefly: Activation of human TLR7 expressed in HEK293XL assessed as fold induction of NF-kappaB activity at 50 ug/ml after 18 hrs by reporter gene assay relative to control. An outline of the steps: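 HEK293 cells stably expressing human TLR7 or TLR8, transiently transfected with SEAP reporter plasmid; medium replaced, SIMRA compounds added, 18 h incubation. Supernatant SEAP measured by QuantiBlue; expressed as fold increase in NF-κB activity over PBS control. Tabulated data at 50 μg/mL, representative of three independent experiments.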

The nature of data set [3]: Metabolic stability in human serum assessed as full length product remaining after 10 mins by HPLC. The note with it: read-out: Stability. It is filed as ADME, cell-free. An outline of the steps:
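About 0.5 A260 units compound in 1% human serum in PBS, 37 °C; aliquot taken at 10 min, analysed by anion-exchange HPLC for percent intact full-length product.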

The species named for data set [4] is Homo sapiens. Briefly: Ratio of human TLR7 activity to human TLR8 activity. Summed up:
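TLR7/TLR8 ratio computed from fold NF-κB (SEAP reporter) activation in HEK293 cells stably expressing human TLR7 versus TLR8, compounds at 50 μg/mL, 18 h exposure; representative of three independent experiments.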

Sequence of Toll-like receptor 3 (Homo sapiens) (O15455 whole entry): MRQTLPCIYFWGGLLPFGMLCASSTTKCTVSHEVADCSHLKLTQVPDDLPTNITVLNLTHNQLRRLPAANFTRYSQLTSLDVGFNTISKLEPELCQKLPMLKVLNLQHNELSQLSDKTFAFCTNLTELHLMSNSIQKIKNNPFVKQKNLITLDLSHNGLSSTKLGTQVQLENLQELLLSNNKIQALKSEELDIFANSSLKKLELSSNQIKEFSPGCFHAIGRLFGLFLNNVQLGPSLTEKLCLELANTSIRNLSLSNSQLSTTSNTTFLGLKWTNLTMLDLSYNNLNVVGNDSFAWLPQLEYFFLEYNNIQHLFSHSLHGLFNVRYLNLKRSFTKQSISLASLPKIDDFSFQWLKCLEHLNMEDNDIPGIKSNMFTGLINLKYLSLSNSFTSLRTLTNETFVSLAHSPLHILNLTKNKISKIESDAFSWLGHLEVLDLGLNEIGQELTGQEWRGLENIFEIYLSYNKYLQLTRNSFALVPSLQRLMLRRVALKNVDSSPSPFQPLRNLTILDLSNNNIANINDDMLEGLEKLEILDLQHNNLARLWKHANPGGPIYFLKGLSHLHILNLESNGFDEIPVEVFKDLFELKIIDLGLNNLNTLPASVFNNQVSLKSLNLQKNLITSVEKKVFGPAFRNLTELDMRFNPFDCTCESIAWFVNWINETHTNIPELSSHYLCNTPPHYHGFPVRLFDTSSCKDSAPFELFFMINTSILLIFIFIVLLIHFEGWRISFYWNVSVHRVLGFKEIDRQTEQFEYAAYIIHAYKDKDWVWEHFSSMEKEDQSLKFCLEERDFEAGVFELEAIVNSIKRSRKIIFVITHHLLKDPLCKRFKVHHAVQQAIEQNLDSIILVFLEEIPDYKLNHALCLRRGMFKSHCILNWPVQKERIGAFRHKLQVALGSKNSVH

Take `Nc1ccn([C@@H]2O[C@H](COP(=O)(S)O[C@H]3[C@@H](O)[C@H](n4ccc(N)nc4=O)O[C@@H]3COP(=O)(S)O[C@H]3[C@@H](O)[C@H](n4cnc5c(N)ncnc54)O[C@@H]3COP(=O)(S)O[C@H]3[C@@H](O)[C@H](n4ccc5c(=O)[nH]c(N)nc54)O[C@@H]3COP(=O)(S)O[C@H]3[C@@H](O)[C@H](n4ccc(=O)[nH]c4=O)O[C@@H]3COP(=O)(S)O[C@H]3[C@@H](O)[C@H](n4ccc(=O)[nH]c4=O)O[C@@H]3COP(=O)(S)O[C@H]3[C@@H](O)[C@H](n4ccc(N)nc4=O)O[C@@H]3COP(=O)(S)O[C@H]3[C@@H](O)[C@H](n4cnc5c(N)ncnc54)O[C@@H]3CO)[C@@H](OP(=O)(S)OC[C@H]3O[C@@H](n4ccc(=O)[nH]c4=O)[C@H](O)[C@@H]3OP(=O)(S)OC[C@H]3O[C@@H](n4ccc(=O)[nH]c4=O)[C@H](O)[C@@H]3OP(=O)(S)OC[C@H]3O[C@@H](n4ccc(=O)[nH]c4=O)[C@H](O)[C@@H]3OP(=O)(S)OCC(O)COP(=O)(S)O[C@H]3[C@@H](O)[C@H](n4ccc(=O)[nH]c4=O)O[C@@H]3COP(=O)(S)O[C@H]3[C@@H](O)[C@H](n4ccc(=O)[nH]c4=O)O[C@@H]3COP(=O)(S)O[C@H]3[C@@H](O)[C@H](n4ccc(=O)[nH]c4=O)O[C@@H]3COP(=O)(S)O[C@H]3[C@@H](O)[C@H](n4ccc(N)nc4=O)O[C@@H]3COP(=O)(S)O[C@H]3[C@@H](O)[C@H](n4ccc(N)nc4=O)O[C@@H]3COP(=O)(S)O[C@H]3[C@@H](O)[C@H](n4cnc5c(N)ncnc54)O[C@@H]3COP(=O)(S)O[C@H]3[C@@H](O)[C@H](n4ccc5c(=O)[nH]c(N)nc54)O[C@@H]3COP(=O)(S)O[C@H]3[C@@H](O)[C@H](n4ccc(=O)[nH]c4=O)O[C@@H]3COP(=O)(S)O[C@H]3[C@@H](O)[C@H](n4ccc(=O)[nH]c4=O)O[C@@H]3COP(=O)(S)O[C@H]3[C@@H](O)[C@H](n4ccc(N)nc4=O)O[C@@H]3COP(=O)(S)O[C@H]3[C@@H](O)[C@H](n4cnc5c(N)ncnc54)O[C@@H]3CO)[C@H]2O)c(=O)n1` (some centres not stated): in data set [1], the result was inactive. The fold change (FC) in data set [2] was found to be 23.3. Further, the remaining at 10 min in data set [3] stood at 72%. Also, the Ratio in data set [4] was determined as 12.9.

For `Nc1ccn([C@@H]2O[C@H](COP(=O)(S)O[C@H]3[C@@H](O)[C@H](n4cnc5c(N)ncnc54)O[C@@H]3COP(=O)(S)O[C@H]3[C@@H](O)[C@H](n4cnc5c(N)ncnc54)O[C@@H]3CO)[C@@H](OP(=O)(S)OC[C@H]3O[C@@H](n4ccc(=O)[nH]c4=O)[C@H](O)[C@@H]3OP(=O)(S)OC[C@H]3O[C@@H](n4ccc5c(=O)[nH]c(N)nc54)[C@H](O)[C@@H]3OP(=O)(S)OC[C@H]3O[C@@H](n4ccc(N)nc4=O)[C@H](O)[C@@H]3OP(=O)(S)OC[C@H]3O[C@@H](n4ccc5c(=O)[nH]c(N)nc54)[C@H](O)[C@@H]3OP(=O)(S)OC[C@H]3O[C@@H](n4cnc5c(N)ncnc54)[C@H](O)[C@@H]3OP(=O)(S)OC[C@H]3O[C@@H](n4ccc(N)nc4=O)[C@H](O)[C@@H]3OP(=O)(S)OC[C@H]3O[C@@H](n4ccc(=O)[nH]c4=O)[C@H](O)[C@@H]3OP(=O)(S)OC[C@H]3O[C@@H](n4ccc(=O)[nH]c4=O)[C@H](O)[C@@H]3OP(=O)(S)OCC(O)COP(=O)(S)O[C@H]3[C@@H](O)[C@H](n4ccc(=O)[nH]c4=O)O[C@@H]3COP(=O)(S)O[C@H]3[C@@H](O)[C@H](n4ccc(=O)[nH]c4=O)O[C@@H]3COP(=O)(S)O[C@H]3[C@@H](O)[C@H](n4ccc(N)nc4=O)O[C@@H]3COP(=O)(S)O[C@H]3[C@@H](O)[C@H](n4cnc5c(N)ncnc54)O[C@@H]3COP(=O)(S)O[C@H]3[C@@H](O)[C@H](n4ccc5c(=O)[nH]c(N)nc54)O[C@@H]3COP(=O)(S)O[C@H]3[C@@H](O)[C@H](n4ccc(N)nc4=O)O[C@@H]3COP(=O)(S)O[C@H]3[C@@H](O)[C@H](n4ccc5c(=O)[nH]c(N)nc54)O[C@@H]3COP(=O)(S)O[C@H]3[C@@H](O)[C@H](n4ccc(=O)[nH]c4=O)O[C@@H]3COP(=O)(S)O[C@H]3[C@@H](O)[C@H](n4ccc(N)nc4=O)O[C@@H]3COP(=O)(S)O[C@H]3[C@@H](O)[C@H](n4cnc5c(N)ncnc54)O[C@@H]3COP(=O)(S)O[C@H]3[C@@H](O)[C@H](n4cnc5c(N)ncnc54)O[C@@H]3CO)[C@H]2O)c(=O)n1` (some centres not stated), the outcome in data set [1] was inactive. Also, the fold change (FC) in data set [2] is 6.5. For the same molecule, the remaining at 10 min in data set [3] is 83%. Moreover, the Ratio in data set [4] came out at 21.7.

Regarding `Nc1ccn([C@@H]2O[C@H](CO)[C@@H](OP(=O)(S)OC[C@H]3O[C@@H](n4ccc(=O)[nH]c4=O)[C@H](O)[C@@H]3OP(=O)(S)OC[C@H]3O[C@@H](n4ccc(=O)[nH]c4=O)[C@H](O)[C@@H]3OP(=O)(S)OC[C@H]3O[C@@H](n4ccc5c(=O)[nH]c(N)nc54)[C@H](O)[C@@H]3OP(=O)(S)OC[C@H]3O[C@@H](n4ccc(=O)[nH]c4=O)[C@H](O)[C@@H]3OP(=O)(S)OC[C@H]3O[C@@H](n4ccc5c(=O)[nH]c(N)nc54)[C@H](O)[C@@H]3OP(=O)(S)OC[C@H]3O[C@@H](n4cnc5c(N)ncnc54)[C@H](O)[C@@H]3OP(=O)(S)OC[C@H]3O[C@@H](n4ccc5c(=O)[nH]c(N)nc54)[C@H](O)[C@@H]3OP(=O)(S)OC[C@H]3O[C@@H](n4ccc(N)nc4=O)[C@H](O)[C@@H]3OP(=O)(S)OC[C@H]3O[C@@H](n4ccc(=O)[nH]c4=O)[C@H](O)[C@@H]3OP(=O)(S)OC[C@H]3O[C@@H](n4ccc(=O)[nH]c4=O)[C@H](O)[C@@H]3OP(=O)(S)OCC(O)COP(=O)(S)O[C@H]3[C@@H](O)[C@H](n4ccc(=O)[nH]c4=O)O[C@@H]3COP(=O)(S)O[C@H]3[C@@H](O)[C@H](n4ccc(=O)[nH]c4=O)O[C@@H]3COP(=O)(S)O[C@H]3[C@@H](O)[C@H](n4ccc(N)nc4=O)O[C@@H]3COP(=O)(S)O[C@H]3[C@@H](O)[C@H](n4ccc5c(=O)[nH]c(N)nc54)O[C@@H]3COP(=O)(S)O[C@H]3[C@@H](O)[C@H](n4cnc5c(N)ncnc54)O[C@@H]3COP(=O)(S)O[C@H]3[C@@H](O)[C@H](n4ccc5c(=O)[nH]c(N)nc54)O[C@@H]3COP(=O)(S)O[C@H]3[C@@H](O)[C@H](n4ccc(=O)[nH]c4=O)O[C@@H]3COP(=O)(S)O[C@H]3[C@@H](O)[C@H](n4ccc5c(=O)[nH]c(N)nc54)O[C@@H]3COP(=O)(S)O[C@H]3[C@@H](O)[C@H](n4ccc(=O)[nH]c4=O)O[C@@H]3COP(=O)(S)O[C@H]3[C@@H](O)[C@H](n4ccc(=O)[nH]c4=O)O[C@@H]3COP(=O)(S)O[C@H]3[C@@H](O)[C@H](n4ccc(N)nc4=O)O[C@@H]3CO)[C@H]2O)c(=O)n1` (some centres not stated), the outcome in data set [1] was inactive. Also, the fold change (FC) in data set [2] was found to be 28.9. The remaining at 10 min in data set [3] was found to be 85%. Moreover, the Ratio in data set [4] stood at 19.3.
